Source: ChEMBL document CHEMBL1629441, “Synthesis, in vitro and in vivo biological evaluation, and comprehensive understanding of structure-activity relationships of dipeptidyl boronic acid proteasome inhibitors constructed from β-amino acids” (J Med Chem, 2010)

System: not listed separately
Assay: Inhibition of human 20S proteasome chymotrypsin-like activity by fluorimetric assay
Settings: read-out: IC50
Procedure, shortened: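 Human 20S proteasome preincubated with test compound, then Suc-Leu-Leu-Val-Tyr-AMC hydrolysis monitored 1 h at 37 °C by fluorescence (excitation 360 nm, 465 nm). Buffer pH 7.5: 20 mM Tris, 1 mM DTT, 10% glycerol, 0.02% (w/v) SDS; DMSO 3% (v/v) final. IC50 from five concentrations, each in duplicate; bortezomib standard.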

IC50 [nM] | SMILES
19 | COc1cccc(C(CC(=O)N[C@@H](CC(C)C)B(O)O)NC(=O)c2cccnc2)c1 (some centres not stated)
26.9 | CC(C)C[C@H](NC(=O)CC(NC(=O)c1cccnc1)c1cccc([N+](=O)[O-])c1)B(O)O (some centres not stated)
7300 | CC(C)C[C@H](NC(=O)CC(NC(=O)c1cccnc1)c1ccc([N+](=O)[O-])cc1)B(O)O (some centres not stated)
1250 | Cc1ccccc1C(CC(=O)N[C@@H](CC(C)C)B(O)O)NC(=O)c1cccnc1 (some centres not stated)
50.1 | Cc1cccc(C(CC(=O)N[C@@H](CC(C)C)B(O)O)NC(=O)c2cccnc2)c1 (some centres not stated)
1250 | CCCC[C@H](NC(=O)CC(NC(=O)c1ccccc1)c1cccc(F)c1)B(O)O (some centres not stated)
1200 | O=C(CC(NC(=O)c1ccccc1)c1cccc(F)c1)N[C@@H](Cc1ccccc1)B(O)O (some centres not stated)
301 | O=C(CC(NC(=O)c1ccccc1)c1cccc(F)c1)N[C@@H](Cc1ccccc1F)B(O)O (some centres not stated)
1620 | O=C(CC(NC(=O)c1ccccc1)c1cccc(Cl)c1)N[C@@H](Cc1ccccc1)B(O)O (some centres not stated)
120 | Cc1cccc(C[C@H](NC(=O)CC(NC(=O)c2ccccc2)c2cccc(F)c2)B(O)O)c1 (some centres not stated)
131 | O=C(CC(NC(=O)c1ccccc1)c1cccc(F)c1)N[C@@H](Cc1cccc(F)c1)B(O)O (some centres not stated)
501 | Cc1ccc(C[C@H](NC(=O)CC(NC(=O)c2ccccc2)c2cccc(F)c2)B(O)O)cc1 (some centres not stated)
75.8 | O=C(CC(NC(=O)c1ccccc1)c1cccc(F)c1)N[C@@H](Cc1ccc(F)cc1)B(O)O (some centres not stated)
316 | CCCC[C@H](NC(=O)CC(NC(=O)c1ccccc1)c1cccc(Cl)c1)B(O)O (some centres not stated)
371 | O=C(CC(NC(=O)c1ccccc1)c1cccc(Cl)c1)N[C@@H](Cc1ccccc1F)B(O)O (some centres not stated)
1150 | Cc1ccc(C[C@H](NC(=O)CC(NC(=O)c2ccccc2)c2cccc(Cl)c2)B(O)O)cc1 (some centres not stated)
194 | O=C(CC(NC(=O)c1ccccc1)c1cccc(Cl)c1)N[C@@H](Cc1ccc(F)cc1)B(O)O (some centres not stated)

IC50 [nM] | SMILES
1480 | CCCC[C@H](NC(=O)CC(NC(=O)c1cccnc1)c1cccc(OC)c1)B(O)O (some centres not stated)
1090 | COc1cccc(C(CC(=O)N[C@@H](Cc2ccccc2)B(O)O)NC(=O)c2cccnc2)c1 (some centres not stated)
602 | COc1cccc(C(CC(=O)N[C@@H](Cc2ccccc2F)B(O)O)NC(=O)c2cccnc2)c1 (some centres not stated)
1770 | COc1cccc(C(CC(=O)N[C@@H](Cc2cccc(C)c2)B(O)O)NC(=O)c2cccnc2)c1 (some centres not stated)
89.1 | COc1cccc(C(CC(=O)N[C@@H](Cc2cccc(F)c2)B(O)O)NC(=O)c2cccnc2)c1 (some centres not stated)
930 | COc1cccc(C(CC(=O)N[C@@H](Cc2ccc(C)cc2)B(O)O)NC(=O)c2cccnc2)c1 (some centres not stated)
63 | COc1cccc(C(CC(=O)N[C@@H](Cc2ccc(F)cc2)B(O)O)NC(=O)c2cccnc2)c1 (some centres not stated)
97.7 | CC(C)C[C@H](NC(=O)CC(NC(=O)c1cnccn1)c1cccc(Cl)c1)B(O)O (some centres not stated)
117 | CC(C)C[C@H](NC(=O)CC(NC(=O)c1ccc2ccccc2c1)c1cccc(Cl)c1)B(O)O (some centres not stated)
21.8 | CC(C)C[C@H](NC(=O)CC(NC(=O)[C@H]1CCCc2ccccc21)c1cccc(Cl)c1)B(O)O (some centres not stated)
190 | CC(C)C[C@H](NC(=O)CC(NC(=O)c1cccc2c1CCCC2)c1cccc(Cl)c1)B(O)O (some centres not stated)
28.1 | COc1cccc(C(CC(=O)N[C@@H](CC(C)C)B(O)O)NC(=O)[C@H]2CCCc3ccccc32)c1 (some centres not stated)
158 | COc1cccc(C(CC(=O)N[C@@H](CC(C)C)B(O)O)NC(=O)c2cccc3c2CCCC3)c1 (some centres not stated)
39.8 | CC(C)C[C@H](NC(=O)CC(NC(=O)c1ccccc1)c1ccccc1)B(O)O (some centres not stated)
26.3 | Cc1ccc(C(CC(=O)N[C@@H](CC(C)C)B(O)O)NC(=O)c2ccccc2)cc1 (some centres not stated)
32.8 | COc1ccc(C(CC(=O)N[C@@H](CC(C)C)B(O)O)NC(=O)c2ccccc2)cc1 (some centres not stated)
20.8 | CC(C)C[C@H](NC(=O)CC(NC(=O)c1ccccc1)c1ccc(Cl)cc1)B(O)O (some centres not stated)

SMILES | IC50 [nM]
CC(C)C[C@H](NC(=O)[C@H](Cc1ccccc1)NC(=O)c1cnccn1)B(O)O [BORTEZOMIB] | 1.54

System: HL-60
Assay: Cytotoxicity against human HL60 cells after 72 hrs by MTT assay
Type: functional, cell-based
Settings: HL-60, 72 h
Procedure, shortened: (§1)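 MTT growth assay: 3000 cells per well seeded, after 24 h exposed to 10 drug concentrations for 72 h, then MTT (5 mg/mL stock) 4 h at 37 °C. Formazan dissolved in DMSO, absorbance at 540 nm. Points in triplicate; IC50 is mean of at least three independent determinations. Cells grown at 37 °C, 5% CO2 with FBS.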

SMILES | IC50 [nM]
CC(C)C[C@H](NC(=O)[C@H](Cc1ccccc1)NC(=O)c1cnccn1)B(O)O [BORTEZOMIB] | 3.5

System: SK-OV-3
Assay: Cytotoxicity against human SKOV3 cells after 72 hrs by MTT assay
Type: functional, cell-based
Settings: SK-OV-3, 72 h
Procedure, shortened: as §1

SMILES | IC50 [nM]
CC(C)C[C@H](NC(=O)[C@H](Cc1ccccc1)NC(=O)c1cnccn1)B(O)O [BORTEZOMIB] | 66.8

System: not listed separately
Assay: Cytotoxicity against human RPMI18226 cells after 72 hrs by MTT assay
Type: functional, cell-based
Settings: RPMI18226, 72 h
Procedure, shortened: as §1

SMILES | IC50 [nM]
CC(C)C[C@H](NC(=O)[C@H](Cc1ccccc1)NC(=O)c1cnccn1)B(O)O [BORTEZOMIB] | 3.5

System: SW480
Assay: Cytotoxicity against human SW480 cells after 72 hrs by MTT assay
Type: functional, cell-based
Settings: SW480, 72 h
Procedure, shortened: as §1

SMILES | IC50 [nM]
CC(C)C[C@H](NC(=O)[C@H](Cc1ccccc1)NC(=O)c1cnccn1)B(O)O [BORTEZOMIB] | 12.3

System: Rattus norvegicus
Assay: Toxicity in Sprague-Dawley rat assessed as incidence of mortality at 1 mg/kg, iv after 10 hrs
Type: organism-based
Parameters: dose 1 mg/kg, route intravenous
Settings: in vivo
Procedure, shortened: (§2)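 Male SD rats dosed once at 1.0 mg/kg, iv bolus or intragastric, during the PK study. Dosing solution 0.5 mg/mL in 1% ethanol, 1% Tween80, 98% buffered saline. Animals observed for death and toxic reactions over 10 h. n = 4 per PK group.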

SMILES | Activity
CC(C)C[C@H](NC(=O)[C@H](Cc1ccccc1)NC(=O)c1cnccn1)B(O)O [BORTEZOMIB] | Toxic

System: BXPC-3
Assay: Cytotoxicity against human BxPC3 cells after 72 hrs by MTT assay
Type: functional, cell-based
Settings: BXPC-3, 72 h
Procedure, shortened: as §1

SMILES | IC50 [nM]
CC(C)C[C@H](NC(=O)[C@H](Cc1ccccc1)NC(=O)c1cnccn1)B(O)O [BORTEZOMIB] | 19.4

System: not listed separately
Assay: Mean residence time (0-t) in Sprague-Dawley rat at 1 mg/kg, ig
Type: ADME, organism-based
Parameters: dose 1 mg/kg, route intragastric
Settings: in vivo, po
Procedure, shortened: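 Male SD rats dosed intragastrically at 1.0 mg/kg from 0.5 mg/mL solution in 1% ethanol, 1% Tween80, 98% buffered saline. Heparinized blood (n = 4) centrifuged 4000 rpm, 5 min, 4 °C; plasma lower limit of detection 5 ng/mL.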

SMILES | MRT last [h]
CC(C)C[C@H](NC(=O)[C@H](Cc1ccccc1)NC(=O)c1cnccn1)B(O)O [BORTEZOMIB] | 7.69

System: HepG2
Assay: Cytotoxicity against human HepG2 cells after 72 hrs by MTT assay
Type: functional, cell-based
Settings: HepG2, 72 h
Procedure, shortened: as §1

SMILES | IC50 [nM]
CC(C)C[C@H](NC(=O)[C@H](Cc1ccccc1)NC(=O)c1cnccn1)B(O)O [BORTEZOMIB] | 25.2

System: Rattus norvegicus
Assay: Toxicity in Sprague-Dawley rat assessed as incidence of mortality at 1 mg/kg, ig after 10 hrs
Type: organism-based
Parameters: dose 1 mg/kg, route intragastric
Settings: in vivo, po
Procedure, shortened: as §2

SMILES | Activity
CC(C)C[C@H](NC(=O)[C@H](Cc1ccccc1)NC(=O)c1cnccn1)B(O)O [BORTEZOMIB] | Toxic

System: PC-3
Assay: Cytotoxicity against human PC3 cells after 72 hrs by MTT assay
Type: functional, cell-based
Settings: PC-3, 72 h
Procedure, shortened: as §1

SMILES | IC50 [nM]
CC(C)C[C@H](NC(=O)[C@H](Cc1ccccc1)NC(=O)c1cnccn1)B(O)O [BORTEZOMIB] | 8.3

System: A549
Assay: Cytotoxicity against human A549 cells after 72 hrs by MTT assay
Type: functional, cell-based
Settings: A549, 72 h
Procedure, shortened: as §1

SMILES | IC50 [nM]
CC(C)C[C@H](NC(=O)[C@H](Cc1ccccc1)NC(=O)c1cnccn1)B(O)O [BORTEZOMIB] | 13.9

System: not listed separately
Assay: Mean residence time (0-t) in Sprague-Dawley rat at 1 mg/kg, iv
Type: ADME, organism-based
Parameters: dose 1 mg/kg, route intravenous
Settings: in vivo
Procedure, shortened: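 Male SD rats given single 1.0 mg/kg iv bolus of solution (0.5 mg/mL) in 1% ethanol, 1% Tween80, 98% buffered saline. Heparinized blood samples (n = 4) centrifuged 4000 rpm, 5 min, 4 °C; plasma concentrations used to derive PK parameters.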

SMILES | MRT last [h]
CC(C)C[C@H](NC(=O)[C@H](Cc1ccccc1)NC(=O)c1cnccn1)B(O)O [BORTEZOMIB] | 1.4
